Experimental data reported in ChEMBL document CHEMBL4689842, “EUbOPEN Chemogenomics Library wave 1” (2021).

Tested on: Fibroblast
Assay: Multiplex assay against human fibroblast
Format: toxicity, cell-based
Outline: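 Per cents of healthy-nucleus cells form the tubulin, mitochondrial-mass and membrane-permeability phenotype values. Live cells were stained at seeding with Hoechst33342, BioTracker Green Microtubule Cytoskeleton Dye, MitoTracker Red and Annexin V Alexa Fluor 680. After compound addition they were imaged on a CQ1 microscope at 37°C and 5% CO2, and CellPathfinder machine-learning gating split them into Hoechst high-intensity objects or normal cells, normal cells into healthy, pyknosed or fragmented nuclei, and pyknosed cells into mitotic or apoptotic.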

[1] = 12 h, 1 µM, compound concentration 1 uM, replicate 1
[2] = 12 h, 1 µM, compound concentration 1 uM, replicate 2
[3] = 12 h, 10 µM, compound concentration 10 uM, replicate 1
[4] = 12 h, 10 µM, compound concentration 10 uM, replicate 2
[5] = 24 h, 1 µM, compound concentration 1 uM, replicate 1
[6] = 24 h, 1 µM, compound concentration 1 uM, replicate 2
[7] = 24 h, 10 µM, compound concentration 10 uM, replicate 1
[8] = 24 h, 10 µM, compound concentration 10 uM, replicate 2
[9] = 48 h, 1 µM, compound concentration 1 uM, replicate 1
[10] = 48 h, 1 µM, compound concentration 1 uM, replicate 2
[11] = 48 h, 10 µM, compound concentration 10 uM, replicate 1
[12] = 48 h, 10 µM, compound concentration 10 uM, replicate 2

Compound: CCCCCNC(=N)N/N=C/c1c[nH]c2ccc(OC)cc12.O=C(O)/C=C\C(=O)O [TEGASEROD MALEATE]
- Population Apoptotic (%) [1]: 65%
- Population Fragmented Nuclei (%) [1]: 25%
- Population Healthy Nuclei (%) [1]: 47%
- Population Hoechst High Intensity Objects (%) [1]: 8%
- Population Membrane Permeable-Phenotype (%) [1]: 10%
- Population Mitochondria Different-Phenotype (%) [1]: 0%
- Population Mitotic Cells (%) [1]: 34%
- Population Normal (%) [1]: 91%
- Population Pyknosed Nuclei (%) [1]: 27%
- Population Tubulin-Different-Phenotype (%) [1]: 22%
- Total Cell Count [1]: 114
- Population Apoptotic (%) [2]: 20%
- Population Fragmented Nuclei (%) [2]: 12%
- Population Healthy Nuclei (%) [2]: 79%
- Population Hoechst High Intensity Objects (%) [2]: 3%
- Population Membrane Permeable-Phenotype (%) [2]: 4%
- Population Mitochondria Different-Phenotype (%) [2]: 22%
- Population Mitotic Cells (%) [2]: 80%
- Population Normal (%) [2]: 96%
- Population Pyknosed Nuclei (%) [2]: 8%
- Population Tubulin-Different-Phenotype (%) [2]: 14%
- Total Cell Count [2]: 74
- Population Apoptotic (%) [3]: 50%
- Population Fragmented Nuclei (%) [3]: 34%
- Population Healthy Nuclei (%) [3]: 12%
- Population Hoechst High Intensity Objects (%) [3]: 20%
- Population Membrane Permeable-Phenotype (%) [3]: 6%
- Population Mitochondria Different-Phenotype (%) [3]: 50%
- Population Mitotic Cells (%) [3]: 49%
- Population Normal (%) [3]: 80%
- Population Pyknosed Nuclei (%) [3]: 52%
- Population Tubulin-Different-Phenotype (%) [3]: 62%
- Total Cell Count [3]: 155
- Population Apoptotic (%) [4]: 100%
- Population Fragmented Nuclei (%) [4]: 22%
- Population Healthy Nuclei (%) [4]: 3%
- Population Hoechst High Intensity Objects (%) [4]: 35%
- Population Membrane Permeable-Phenotype (%) [4]: 100%
- Population Mitochondria Different-Phenotype (%) [4]: 100%
- Population Mitotic Cells (%) [4]: 0%
- Population Normal (%) [4]: 64%
- Population Pyknosed Nuclei (%) [4]: 73%
- Population Tubulin-Different-Phenotype (%) [4]: 100%
- Total Cell Count [4]: 64
- Population Apoptotic (%) [5]: 52%
- Population Fragmented Nuclei (%) [5]: 24%
- Population Healthy Nuclei (%) [5]: 56%
- Population Hoechst High Intensity Objects (%) [5]: 10%
- Population Membrane Permeable-Phenotype (%) [5]: 15%
- Population Mitochondria Different-Phenotype (%) [5]: 1%
- Population Mitotic Cells (%) [5]: 47%
- Population Normal (%) [5]: 90%
- Population Pyknosed Nuclei (%) [5]: 18%
- Population Tubulin-Different-Phenotype (%) [5]: 35%
- Total Cell Count [5]: 100
- Population Apoptotic (%) [6]: 87%
- Population Fragmented Nuclei (%) [6]: 10%
- Population Healthy Nuclei (%) [6]: 77%
- Population Hoechst High Intensity Objects (%) [6]: 5%
- Population Membrane Permeable-Phenotype (%) [6]: 5%
- Population Mitochondria Different-Phenotype (%) [6]: 21%
- Population Mitotic Cells (%) [6]: 12%
- Population Normal (%) [6]: 94%
- Population Pyknosed Nuclei (%) [6]: 12%
- Population Tubulin-Different-Phenotype (%) [6]: 7%
- Total Cell Count [6]: 89
- Population Apoptotic (%) [7]: 74%
- Population Fragmented Nuclei (%) [7]: 39%
- Population Healthy Nuclei (%) [7]: 7%
- Population Hoechst High Intensity Objects (%) [7]: 18%
- Population Membrane Permeable-Phenotype (%) [7]: 12%
- Population Mitochondria Different-Phenotype (%) [7]: 37%
- Population Mitotic Cells (%) [7]: 25%
- Population Normal (%) [7]: 81%
- Population Pyknosed Nuclei (%) [7]: 53%
- Population Tubulin-Different-Phenotype (%) [7]: 75%
- Total Cell Count [7]: 133
- Population Apoptotic (%) [8]: 100%
- Population Fragmented Nuclei (%) [8]: 44%
- Population Healthy Nuclei (%) [8]: 26%
- Population Hoechst High Intensity Objects (%) [8]: 39%
- Population Membrane Permeable-Phenotype (%) [8]: 100%
- Population Mitochondria Different-Phenotype (%) [8]: 100%
- Population Mitotic Cells (%) [8]: 0%
- Population Normal (%) [8]: 60%
- Population Pyknosed Nuclei (%) [8]: 28%
- Population Tubulin-Different-Phenotype (%) [8]: 100%
- Total Cell Count [8]: 70
- Population Apoptotic (%) [9]: 50%
- Population Fragmented Nuclei (%) [9]: 37%
- Population Healthy Nuclei (%) [9]: 58%
- Population Hoechst High Intensity Objects (%) [9]: 15%
- Population Membrane Permeable-Phenotype (%) [9]: 10%
- Population Mitochondria Different-Phenotype (%) [9]: 1%
- Population Mitotic Cells (%) [9]: 50%
- Population Normal (%) [9]: 84%
- Population Pyknosed Nuclei (%) [9]: 4%
- Population Tubulin-Different-Phenotype (%) [9]: 24%
- Total Cell Count [9]: 115
- Population Apoptotic (%) [10]: 66%
- Population Fragmented Nuclei (%) [10]: 23%
- Population Healthy Nuclei (%) [10]: 72%
- Population Hoechst High Intensity Objects (%) [10]: 18%
- Population Membrane Permeable-Phenotype (%) [10]: 12%
- Population Mitochondria Different-Phenotype (%) [10]: 3%
- Population Mitotic Cells (%) [10]: 33%
- Population Normal (%) [10]: 81%
- Population Pyknosed Nuclei (%) [10]: 3%
- Population Tubulin-Different-Phenotype (%) [10]: 44%
- Total Cell Count [10]: 94
- Population Apoptotic (%) [11]: 76%
- Population Fragmented Nuclei (%) [11]: 48%
- Population Healthy Nuclei (%) [11]: 20%
- Population Hoechst High Intensity Objects (%) [11]: 33%
- Population Membrane Permeable-Phenotype (%) [11]: 17%
- Population Mitochondria Different-Phenotype (%) [11]: 23%
- Population Mitotic Cells (%) [11]: 23%
- Population Normal (%) [11]: 66%
- Population Pyknosed Nuclei (%) [11]: 30%
- Population Tubulin-Different-Phenotype (%) [11]: 64%
- Total Cell Count [11]: 127
- Population Apoptotic (%) [12]: 85%
- Population Fragmented Nuclei (%) [12]: 52%
- Population Healthy Nuclei (%) [12]: 15%
- Population Hoechst High Intensity Objects (%) [12]: 45%
- Population Membrane Permeable-Phenotype (%) [12]: 30%
- Population Mitochondria Different-Phenotype (%) [12]: 50%
- Population Mitotic Cells (%) [12]: 15%
- Population Normal (%) [12]: 54%
- Population Pyknosed Nuclei (%) [12]: 31%
- Population Tubulin-Different-Phenotype (%) [12]: 80%
- Total Cell Count [12]: 115
